Measured values published in ChEMBL document CHEMBL1287724, “Discovery of INCB3344, a potent, selective and orally bioavailable antagonist of human and murine CCR2” (Bioorg Med Chem Lett, 2010).
Blank lines part the entries; values can stand above or below the molecule they belong to.

How the values were obtained:
[1] = target: C-C chemokine receptor type 2 (Homo sapiens, UniProt P41597); assay: Displacement of [125I]MCP1 from human CCR2 after 30 mins by gamma counter
[2] = Protein binding in human serum assessed as unbound fraction; assay type: ADME, cell-free; conditions: read-out: PB
[3] = target: C-C chemokine receptor type 2 (Mus musculus, UniProt P51683); assay: Displacement of [125I]MCP1 from mouse CCR2 after 30 mins by gamma counter
[4] = Half life in CD-1 mouse at 5 mg/kg, iv; assay type: ADME, organism-based; parameters: dose 5 mg/kg, route intravenous; conditions: in vivo
Outline: (§1)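 CD-1 mice dosed intravenously at 5 mg/kg and orally at 10 mg/kg. Clearance, steady-state volume of distribution and half-life were taken from the iv arm. Cmax and AUC were taken from the po arm. Oral bioavailability was derived from the po and iv exposures.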

[5] = Oral bioavailability in CD-1 mouse at 10 mg/kg, po; assay type: ADME, organism-based; conditions: in vivo; outline: as §1
Mus musculus = assay: Volume of distribution at steady state in CD-1 mouse at 5 mg/kg, iv; assay type: ADME, organism-based; parameters: dose 5 mg/kg, route intravenous; conditions: in vivo; outline: as §1
CCR2 protein = target: T1, CCR2 protein (Macaca fascicularis, UniProt Q6Y3N0); assay: Inhibition of cynomolgus CCR2
T1 sequence (Q6Y3N0 whole entry): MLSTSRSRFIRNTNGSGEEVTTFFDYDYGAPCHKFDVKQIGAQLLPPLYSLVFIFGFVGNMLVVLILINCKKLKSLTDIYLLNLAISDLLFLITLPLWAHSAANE

[6] = target: Voltage-gated inwardly rectifying potassium channel KCNH2 (Homo sapiens, UniProt Q12809)
[7] = target: T2, C-C chemokine receptor type 1 (Mus musculus, UniProt P51675); assay: Inhibition of mouse CCR1
T2 sequence (P51675 whole entry): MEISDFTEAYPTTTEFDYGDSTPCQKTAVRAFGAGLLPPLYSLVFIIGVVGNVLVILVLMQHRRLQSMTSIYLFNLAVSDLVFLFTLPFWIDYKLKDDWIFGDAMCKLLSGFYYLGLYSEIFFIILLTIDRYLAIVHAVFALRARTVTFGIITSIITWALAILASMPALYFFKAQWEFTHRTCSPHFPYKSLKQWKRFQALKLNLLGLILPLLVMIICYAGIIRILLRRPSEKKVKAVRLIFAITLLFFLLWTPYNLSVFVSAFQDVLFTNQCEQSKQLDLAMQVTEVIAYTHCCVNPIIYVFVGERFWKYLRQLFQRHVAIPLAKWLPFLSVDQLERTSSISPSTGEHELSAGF

[8] = Clearance in CD-1 mouse at 5 mg/kg, iv; assay type: ADME, organism-based; parameters: dose 5 mg/kg, route intravenous; conditions: in vivo; outline: as §1
[9] = Protein binding in mouse serum assessed as unbound fraction; assay type: ADME, cell-free; conditions: read-out: PB
[10] = Cmax in CD-1 mouse at 10 mg/kg, po; assay type: ADME, organism-based; parameters: dose 10 mg/kg, route oral; conditions: in vivo; outline: as §1
[11] = AUC in CD-1 mouse at 10 mg/kg, po; assay type: ADME, organism-based; parameters: dose 10 mg/kg, route oral; conditions: plasma; outline: as §1
[12] = target: C-C chemokine receptor type 5 (Mus musculus, UniProt P51682); assay: Inhibition of mouse CCR5
[13] = Cmax in BALB/c mouse at 10 mg/kg, po; assay type: ADME, organism-based; parameters: dose 10 mg/kg, route oral; conditions: in vivo
[14] = target: T3, C-C chemokine receptor type 2 (Rattus norvegicus, UniProt O55193); assay: Inhibition of rat CCR2
T3 sequence (O55193 whole entry): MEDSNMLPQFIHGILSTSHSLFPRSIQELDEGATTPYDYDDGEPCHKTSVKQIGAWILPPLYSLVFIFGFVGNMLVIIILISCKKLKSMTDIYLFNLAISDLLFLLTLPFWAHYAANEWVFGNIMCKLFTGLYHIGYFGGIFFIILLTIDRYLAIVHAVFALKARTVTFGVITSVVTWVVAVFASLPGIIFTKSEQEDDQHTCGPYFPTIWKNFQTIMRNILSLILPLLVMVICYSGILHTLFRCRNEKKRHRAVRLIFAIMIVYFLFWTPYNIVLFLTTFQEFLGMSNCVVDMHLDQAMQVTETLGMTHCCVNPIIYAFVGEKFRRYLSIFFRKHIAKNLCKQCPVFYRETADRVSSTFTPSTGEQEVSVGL

[15] = AUC in BALB/c mouse at 10 mg/kg, po; assay type: ADME, organism-based; parameters: dose 10 mg/kg, route oral; conditions: plasma

Sequence of C-C chemokine receptor type 2 (Homo sapiens, UniProt P41597) (P41597 whole entry): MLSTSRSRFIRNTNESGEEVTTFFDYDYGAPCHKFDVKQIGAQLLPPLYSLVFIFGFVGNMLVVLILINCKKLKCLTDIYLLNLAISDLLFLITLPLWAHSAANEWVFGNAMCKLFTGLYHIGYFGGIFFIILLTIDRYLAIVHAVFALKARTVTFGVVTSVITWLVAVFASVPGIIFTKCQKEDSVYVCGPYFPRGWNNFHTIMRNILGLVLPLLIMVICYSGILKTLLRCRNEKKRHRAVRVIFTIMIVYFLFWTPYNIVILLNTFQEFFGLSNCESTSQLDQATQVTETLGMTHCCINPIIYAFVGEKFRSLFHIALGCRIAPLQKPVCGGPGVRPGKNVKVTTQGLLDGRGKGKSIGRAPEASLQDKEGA
Sequence of C-C chemokine receptor type 2 (Mus musculus, UniProt P51683) (P51683 whole entry): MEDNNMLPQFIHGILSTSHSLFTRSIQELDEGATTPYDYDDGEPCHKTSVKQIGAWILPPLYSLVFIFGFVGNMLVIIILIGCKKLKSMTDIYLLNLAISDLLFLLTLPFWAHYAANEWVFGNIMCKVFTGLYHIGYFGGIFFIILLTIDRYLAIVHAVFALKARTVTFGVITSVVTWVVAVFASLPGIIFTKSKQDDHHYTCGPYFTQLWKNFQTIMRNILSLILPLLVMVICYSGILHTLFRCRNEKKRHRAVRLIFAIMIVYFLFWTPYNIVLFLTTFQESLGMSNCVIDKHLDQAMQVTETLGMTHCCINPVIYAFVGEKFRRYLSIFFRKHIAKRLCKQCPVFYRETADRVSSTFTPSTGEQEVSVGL
Sequence of Voltage-gated inwardly rectifying potassium channel KCNH2 (Q12809 whole entry): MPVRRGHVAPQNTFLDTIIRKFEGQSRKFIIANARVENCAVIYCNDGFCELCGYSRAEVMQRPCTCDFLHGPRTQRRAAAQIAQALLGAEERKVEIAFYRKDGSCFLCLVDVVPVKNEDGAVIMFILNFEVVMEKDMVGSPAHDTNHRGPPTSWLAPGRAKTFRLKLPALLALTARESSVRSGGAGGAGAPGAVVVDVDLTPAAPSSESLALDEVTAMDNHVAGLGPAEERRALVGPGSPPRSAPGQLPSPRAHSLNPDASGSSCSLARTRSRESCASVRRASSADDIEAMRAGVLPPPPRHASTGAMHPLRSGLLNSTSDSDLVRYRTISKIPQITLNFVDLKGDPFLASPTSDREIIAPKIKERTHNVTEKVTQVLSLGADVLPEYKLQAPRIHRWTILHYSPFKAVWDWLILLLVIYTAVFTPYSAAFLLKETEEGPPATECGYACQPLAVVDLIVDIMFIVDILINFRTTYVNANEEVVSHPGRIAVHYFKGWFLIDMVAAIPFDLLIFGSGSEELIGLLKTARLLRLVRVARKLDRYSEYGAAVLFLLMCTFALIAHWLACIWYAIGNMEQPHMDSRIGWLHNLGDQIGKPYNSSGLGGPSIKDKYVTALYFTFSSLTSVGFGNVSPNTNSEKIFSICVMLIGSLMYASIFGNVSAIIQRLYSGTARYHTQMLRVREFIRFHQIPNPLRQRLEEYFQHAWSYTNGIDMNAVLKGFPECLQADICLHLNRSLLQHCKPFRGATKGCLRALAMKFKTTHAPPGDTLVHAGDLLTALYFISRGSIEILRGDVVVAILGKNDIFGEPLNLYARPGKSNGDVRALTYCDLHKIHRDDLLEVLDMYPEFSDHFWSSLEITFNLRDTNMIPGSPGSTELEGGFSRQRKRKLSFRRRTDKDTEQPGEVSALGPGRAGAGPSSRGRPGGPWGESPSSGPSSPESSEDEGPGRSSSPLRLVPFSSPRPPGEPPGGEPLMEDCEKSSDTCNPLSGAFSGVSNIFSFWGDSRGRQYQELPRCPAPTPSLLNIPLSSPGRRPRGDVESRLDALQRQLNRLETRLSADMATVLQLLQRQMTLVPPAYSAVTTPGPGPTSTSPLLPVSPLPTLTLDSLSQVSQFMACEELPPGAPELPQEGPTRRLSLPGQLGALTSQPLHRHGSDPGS
Sequence of C-C chemokine receptor type 5 (P51682 whole entry): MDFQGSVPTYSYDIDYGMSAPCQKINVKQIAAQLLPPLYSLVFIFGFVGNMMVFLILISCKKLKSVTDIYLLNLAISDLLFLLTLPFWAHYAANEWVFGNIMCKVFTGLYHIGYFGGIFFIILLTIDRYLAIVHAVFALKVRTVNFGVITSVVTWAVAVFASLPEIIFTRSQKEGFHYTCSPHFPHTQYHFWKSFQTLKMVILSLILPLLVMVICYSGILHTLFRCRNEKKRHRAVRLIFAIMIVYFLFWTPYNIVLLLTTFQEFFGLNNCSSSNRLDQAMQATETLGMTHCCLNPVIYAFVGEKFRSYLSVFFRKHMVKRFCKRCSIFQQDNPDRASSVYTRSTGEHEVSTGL

Structure (SMILES): O=C(CNC(=O)c1cccc(C(F)(F)F)c1)N[C@H]1CN([C@H]2CC[C@@H](c3ccccc3)C2)C[C@@H]1O
IC50 [1]: 0.12 µM

Structure (SMILES): O=C(CNC(=O)c1cccc(C(F)(F)F)c1)N[C@H]1CN([C@H]2CC[C@@H](c3ccccc3)CC2)C[C@@H]1O
IC50 [1]: 0.0074 µM
fraction unbound [2]: 0.026
IC50 [3]: 0.186 µM

Structure (SMILES): O=C(CNC(=O)c1cccc(C(F)(F)F)c1)N[C@H]1CN([C@H]2CC[C@H](c3ccccc3)C2)C[C@@H]1O
IC50 [1]: > 1 µM

Structure (SMILES): CCCO[C@H]1CN([C@H]2CC[C@@H](c3ccccc3)CC2)C[C@@H]1NC(=O)CNC(=O)c1cccc(C(F)(F)F)c1
IC50 [1]: 0.0029 µM
IC50 [3]: 0.0019 µM

Structure (SMILES): CCO[C@H]1CN([C@H]2CC[C@@](O)(c3ccc4c(c3)OCO4)CC2)C[C@@H]1NC(=O)CNC(=O)c1cccc(C(F)(F)F)c1
half-life [4]: 1 h
bioavailability [5]: 47%
Vdss (Mus musculus): 2.8 L/kg
IC50 (CCR2 protein): 0.016 µM
fraction unbound [2]: 0.24
IC50 [6]: 13 µM
IC50 [7]: > 1 µM
clearance [8]: 85 mL/min/kg
fraction unbound [9]: 0.15
Cmax [10]: 1890 nM
AUC [11]: 2.66 µM·h
IC50 [12]: > 3 µM
Cmax [13]: 961 nM
IC50 [14]: 0.0073 µM
AUC [15]: 3.89 µM·h

Structure (SMILES): CCO[C@H]1CN([C@H]2CC[C@@](O)(c3ccccc3)CC2)C[C@@H]1NC(=O)CNC(=O)c1cccc(C(F)(F)F)c1
IC50 [1]: 0.0023 µM
fraction unbound [2]: 0.26
IC50 [3]: 0.01 µM
fraction unbound [9]: 0.18

Structure (SMILES): O=C(CNC(=O)c1cccc(C(F)(F)F)c1)N[C@H]1CN([C@H]2CCC[C@@H](c3ccccc3)C2)C[C@@H]1O
IC50 [1]: > 1 µM

Structure (SMILES): CCO[C@H]1CN([C@H]2CC[C@@H](c3ccccc3)CC2)C[C@@H]1NC(=O)CNC(=O)c1cccc(C(F)(F)F)c1
IC50 [1]: 0.00095 µM
fraction unbound [2]: < 0.005
IC50 [3]: 0.0019 µM
fraction unbound [9]: 0.023

Structure (SMILES): O=C(CNC(=O)c1cccc(C(F)(F)F)c1)N[C@H]1CN([C@H]2CC[C@@H](c3ccccc3)CC2)C[C@@H]1OCc1ccccc1
IC50 [1]: 0.017 µM
IC50 [3]: 0.051 µM

Structure (SMILES): CCO[C@H]1CN([C@H]2CC[C@@](O)(c3ccc(C)cc3)CC2)C[C@@H]1NC(=O)CNC(=O)c1cccc(C(F)(F)F)c1
IC50 [1]: 0.0023 µM
IC50 [3]: 0.0021 µM
fraction unbound [9]: 0.079

Results, then the molecule that gave them:

IC50 [1]: > 1 µM
Structure (SMILES): O=C(CNC(=O)c1cccc(C(F)(F)F)c1)N[C@H]1CN([C@H]2CCC[C@H](c3ccccc3)C2)C[C@@H]1O

IC50 [1]: 0.047 µM
IC50 [3]: 0.054 µM
Structure (SMILES): CCCCO[C@H]1CN([C@H]2CC[C@@H](c3ccccc3)CC2)C[C@@H]1NC(=O)CNC(=O)c1cccc(C(F)(F)F)c1

IC50 [1]: 0.649 µM
Structure (SMILES): O=C(CNC(=O)c1cccc(C(F)(F)F)c1)N[C@H]1CN(C2CCN(c3ccccc3)CC2)C[C@@H]1O

IC50 [1]: > 1 µM
Structure (SMILES): O=C(CNC(=O)c1cccc(C(F)(F)F)c1)N[C@H]1CN([C@H]2CC[C@H](c3ccccc3)CC2)C[C@@H]1O
